From ChEMBL document CHEMBL2434879, “Small molecular inhibitors of miR-1 identified from photocycloadducts of acetylenes with 2-methoxy-1,4-naphthalenequinone” (Bioorg Med Chem, 2013)
Activity calls are given as the source filed them. The calls are words filed in the database; no cut-off is given here.

Tests used:
Type in all cases: cell-based
[1] = tested on: Nucleic Acid; experiment: Inhibition of microRNA miR-1 (unknown origin) transfected in mouse C2C12 cells at 5 uM after 48 hrs by luciferase reporter gene assay relative to DMSO-treated control
Procedure, shortened: (§1)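 C2C12 co-transfected at 70% confluence with miR-1 luciferase reporter (0.25 µg) plus β-galactosidase plasmid (0.25 µg, transfection control) via lipofectamine 2000. After 6 h the medium was switched to DMEM with 2% horse serum to induce differentiation, and compound was added (DMSO final 1:1000). Cells were incubated 48 h at 37 °C, 5% CO2, then luciferase read and normalized to DMSO. Triplicates, mean ± SE (n = 3).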

[2] = tested on: Nucleic Acid; experiment: Inhibition of microRNA miR-25 (unknown origin) transfected in human A549 cells at 10 uM after 48 hrs by luciferase reporter gene assay relative to DMSO-treated control
Procedure, shortened: (§2)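 Cells transfected with the matching miRNA luciferase reporter ([…] for miR-150; A549 for miR-25 or miR-214), with β-gal as internal reference. Treated with 10 µM compound in high-glucose DMEM with 2% FBS (DMSO final 1:1000) for 48 h at 37 °C, 5% CO2. Luciferase signal was normalized to the DMSO control. Triplicates, mean ± SE (n = 3).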

[3] = tested on: Nucleic Acid; experiment: Inhibition of microRNA miR-214 (unknown origin) transfected in human A549 cells at 10 uM after 48 hrs by luciferase reporter gene assay relative to DMSO-treated control; procedure, shortened: as §2
[4] = tested on: Nucleic Acid; experiment: Inhibition of microRNA miR-1 (unknown origin) transfected in mouse C2C12 cells at 10 uM after 48 hrs by luciferase reporter gene assay relative to DMSO-treated control; procedure, shortened: as §1
[5] = tested on: Nucleic Acid; experiment: Inhibition of microRNA miR-150 (unknown origin) transfected in mouse […] cells at 10 uM after 48 hrs by luciferase reporter gene assay relative to DMSO-treated control; procedure, shortened: as §2
[6] = tested on: Nucleic Acid; experiment: Reduction in cytoplasmic level of microRNA miR-150 (unknown origin) transfected in mouse […] cells at 10 uM after 48 hrs by quantitative RT-PCR method relative to DMSO-treated control
Procedure, shortened: (§3)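 Total RNA (TRIZOL) taken after 48 h compound or DMSO treatment from differentiated C2C12 (miR-1), HeLa (miR-21), A549 (miR-25, miR-214), MCF-7 (miR-9) and […] (miR-150). 2 µg RNA per RT with miRNA-specific primers (16 °C 30 min, 42 °C 30 min, 85 °C 5 min). TaqMan qPCR: 95 °C 10 min, then 40 cycles of 95 °C 15 s and 60 °C 1 min. Comparative Ct method, normalized to DMSO; triplicates, mean ± SE (n = 3).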

[7] = tested on: Nucleic Acid; experiment: Reduction in cytoplasmic level of microRNA miR-214 (unknown origin) transfected in human A549 cells at 10 uM after 48 hrs by quantitative RT-PCR method relative to DMSO-treated control; procedure, shortened: as §3
[8] = tested on: Nucleic Acid; experiment: Inhibition of microRNA miR-21 (unknown origin) transfected in human HeLa cells at 10 uM after 48 hrs by luciferase reporter gene assay relative to DMSO-treated control
Procedure, shortened: (§4)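 Reporter cells for miR-21 (HeLa) or miR-9 (MCF-7) given 10 µM compound for 48 h. Luciferase signal normalized to DMSO control. Triplicates, mean ± SE (n = 3).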

[9] = tested on: Nucleic Acid; experiment: Reduction in cytoplasmic level of microRNA miR-25 (unknown origin) transfected in human A549 cells at 10 uM after 48 hrs by quantitative RT-PCR method relative to DMSO-treated control; procedure, shortened: as §3
[10] = tested on: Nucleic Acid; experiment: Inhibition of microRNA miR-9 (unknown origin) transfected in human MCF7 cells at 10 uM after 48 hrs by luciferase reporter gene assay relative to DMSO-treated control; procedure, shortened: as §4
[11] = tested on: Nucleic Acid; experiment: Reduction in cytoplasmic level of microRNA miR-9 (unknown origin) transfected in human MCF7 cells at 10 uM after 48 hrs by quantitative RT-PCR method relative to DMSO-treated control; procedure, shortened: as §3
[12] = tested on: Nucleic Acid; experiment: Reduction in cytoplasmic level of microRNA miR-21 (unknown origin) transfected in human HeLa cells at 10 uM after 48 hrs by quantitative RT-PCR method relative to DMSO-treated control; procedure, shortened: as §3
[13] = tested on: Nucleic Acid; experiment: Reduction in cytoplasmic level of microRNA miR-1 (unknown origin) transfected in mouse C2C12 cells at 10 uM after 48 hrs by quantitative RT-PCR method relative to DMSO-treated control; procedure, shortened: as §3
[14] = tested on: Nucleic Acid; experiment: Inhibition of microRNA miR-1 (unknown origin) transfected in mouse C2C12 cells after 48 hrs by luciferase reporter gene assay relative to DMSO-treated control; procedure, shortened: as §1

| SMILES | inhibition [1] | fold change (FC) [2] | fold change (FC) [3] | fold change (FC) [4] | fold change (FC) [5] | also measured |
| --- | --- | --- | --- | --- | --- | --- |
| COc1ccc(C2=C(C3CC3)C3C(=O)c4ccccc4C(=O)C23OC)c2cccnc12 (centres undefined) | Active | – | – | – | – | – |
| COC12C=C(c3ccc(OC(C)=O)c4ncccc34)C1C(=O)c1ccccc1C2=O (centres undefined) | inactive | – | – | – | – | – |
| COC12C(=O)c3ccccc3C(=O)C1C(c1ccc(O)c3ncccc13)=C2[Si](C)(C)C (centres undefined) | Active | – | – | – | – | – |
| COC12C(=O)c3ccccc3C(=O)C1C(c1cnccn1)=C2c1ccccc1 (centres undefined) | – | 1.01 | 0.93 | 1.12 | 1.32 | – |
| COC12C(=O)c3ccccc3C(=O)C1C(C1CC1)=C2c1ccc(OC(C)=O)c2ncccc12 (centres undefined) | inactive | – | – | – | – | – |
| COC12C(=O)c3ccccc3C(=O)C1C(c1ccccc1)=C2c1ccc(OC(=O)OC(C)(C)C)c2ncccc12 (centres undefined) | – | 0.95 | 1.01 | 7.11 | 1.35 | Activity [6]: inactive; Activity [7]: inactive; inhibition [8]: inactive; Activity [9]: inactive; inhibition [10]: inactive; Activity [11]: inactive; Activity [12]: inactive; fold change (FC) [13]: 4; inhibition [14]: Dose-dependent effect |
| COC12C(=O)c3ccccc3C(=O)C1C(C1CC1)=C2c1cnc2ccccc2c1 (centres undefined) | – | 1 | 0.93 | 1.36 | 0.83 | – |
| COC12C(=O)c3ccccc3C(=O)C1C(c1ccccc1)=C2c1ccc(OC(C)=O)c2ncccc12 (centres undefined) | inactive | – | – | – | – | – |
| COc1ccc(C2=CC3(OC)C(=O)c4ccccc4C(=O)C23)c2cccnc12 (centres undefined) | inactive | – | – | – | – | – |
| COC12C(=O)c3ccccc3C(=O)C1C(c1ccccc1)=C2c1ccc(O)c2ncccc12 (centres undefined) | Active | – | – | – | – | – |
| COC12C(=O)c3ccccc3C(=O)C1C(C1CC1)=C2c1cncc2ccccc12 (centres undefined) | – | 1.16 | 1.1 | 0.87 | 1.75 | – |
| COC12C(=O)c3ccccc3C(=O)C1C(C1CC1)=C2c1ccc(O)c2ncccc12 (centres undefined) | Active | – | – | – | – | – |
| COC12C(=O)c3ccccc3C(=O)C1C(c1ccccc1)=C2c1ccccc1 (centres undefined) | – | 0.63 | 0.58 | 0.45 | 0.91 | – |
| COC12C(=O)c3ccccc3C(=O)C1C(C1CC1)=C2c1ccc(OC(=O)OC(C)(C)C)c2ncccc12 (centres undefined) | inactive | – | – | – | – | – |
| COC12C=C(c3ccc(O)c4ncccc34)C1C(=O)c1ccccc1C2=O (centres undefined) | inactive | – | – | – | – | – |
| COc1ccc(C2=C(c3ccccc3)C3C(=O)c4ccccc4C(=O)C23OC)c2cccnc12 (centres undefined) | Active | – | – | – | – | – |
| COc1ccc(C2=C([Si](C)(C)C)C3(OC)C(=O)c4ccccc4C(=O)C23)c2cccnc12 (centres undefined) | Active | – | – | – | – | – |
| COC12C(=O)c3ccccc3C(=O)C1C(C1CC1)=C2c1cncnc1 (centres undefined) | – | 1.16 | 1.28 | 2.06 | 1.02 | – |
| COC12C(=O)c3ccccc3C(=O)C1C(C1CC1)=C2c1ccccn1 (centres undefined) | – | 0.92 | 0.82 | 1.55 | 1.2 | – |
| COC12C(=O)c3ccccc3C(=O)C1C(c1ccc(OC(C)=O)c3ncccc13)=C2[Si](C)(C)C (centres undefined) | inactive | – | – | – | – | – |
| COC12C(=O)c3ccccc3C(=O)C1C(C1CC1)=C2c1cccnc1 (centres undefined) | – | 0.97 | 0.91 | 0.93 | 1.04 | – |
| COC12C(=O)c3ccccc3C(=O)C1C(C1CC1)=C2c1cnccn1 (centres undefined) | – | 0.83 | 0.74 | 0.84 | 1.63 | – |
| COC12C(=O)c3ccccc3C(=O)C1C(c1ccc(OC(=O)OC(C)(C)C)c3ncccc13)=C2[Si](C)(C)C (centres undefined) | inactive | – | – | – | – | – |
| COC12C(=O)c3ccccc3C(=O)C1C(c1ccccn1)=C2c1ccccc1 (centres undefined) | – | 0.95 | 0.95 | 0.9 | 1.16 | – |
| COC12C=C(c3ccc(OC(=O)OC(C)(C)C)c4ncccc34)C1C(=O)c1ccccc1C2=O (centres undefined) | inactive | – | – | – | – | – |
